Results reported in ChEMBL document CHEMBL1125840, “Antimalarial polyamine analogues” (J Med Chem, 1991).

Key:
Plasmodium berghei [1] = experiment: In vivo antimalarial activity against Plasmodium berghei in mice (Mus musculus) as maximum dose tolerated; type: functional
How it was run: (§1)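 Peters 4-day suppression test, mice in groups of five, P. berghei given intravenously. DFMO 2% in drinking water for four nights (Mon-Thu), starting about 4-6 h after infection. Analogues given intraperitoneally at 8:30, 12:30 and 16:30 on three consecutive days (Tue-Thu). Dose reported as highest tolerated, highest tested, or giving maximum response. Cures judged as survival beyond 4 months with parasite-free Giemsa blood smears.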

Plasmodium berghei [2] = experiment: In vivo antimalarial activity against Plasmodium berghei infected mice (Mus musculus) as cures surviving after 4 months; type: functional
How it was run: (§2)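 Standard 4-day suppression test: mice in groups of five infected intravenously with P. berghei; treatment began about 4-6 h after infection. Co-treatment with DFMO as 2% solution in drinking water for four nights, plus analogue given intraperitoneally three times daily (8:30, 12:30, 16:30) on three consecutive days. Cure means survival beyond 4 months with parasite-free Giemsa-stained blood smears on periodic examination.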

Plasmodium falciparum = experiment: In vitro antimalarial activity against Plasmodium falciparum; type: functional, organism-based
How it was run: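 P. falciparum clone D6 (Sierra Leone strain) grown in human O+ erythrocytes, 1% erythrocyte suspension, starting parasitemia about 0.5%. Analogues dissolved in culture medium and filter-sterilized. After 24 h of exposure, [3H]hypoxanthine (1 µCi) was added and its incorporation measured after a further 18-24 h. IC50 is the concentration (µM) inhibiting incorporation by 50%.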

Plasmodium berghei [3] = experiment: In vivo antimalarial activity against Plasmodium berghei in mice (Mus musculus) as maximum dose tested; type: functional; how it was run: as §1
Plasmodium berghei [4] = experiment: In vivo antimalarial activity against Plasmodium berghei in mice (Mus musculus) as dose required for Emax; type: functional; how it was run: as §1
Plasmodium berghei [5] = experiment: In vivo antimalarial activity as increased survival (%max) against Plasmodium berghei in mice (Mus musculus); type: functional; how it was run: as §2

| SMILES | IC50 (Plasmodium falciparum) [µM] | also measured |
| --- | --- | --- |
| Cl.Cl.Cl.Cl.Clc1ccc(CNCCCNCCCCCCCCNCCCNCc2ccc(Cl)cc2)cc1 | 0.5 | Dose (Plasmodium berghei [1]): 3 mg/kg; Cured (Plasmodium berghei [2]): 60% |
| c1ccc(NCCCNCCCCCCCNCCCNc2ccccc2)cc1 | 0.5 |  |
| Cl.Cl.Cl.Cl.c1ccc(CNCCCNCCCCCCNCCCNCc2ccccc2)cc1 | 5.3 | Dose (Plasmodium berghei [3]): 30 mg/kg |
| NCCCNCCCCCCCCNCCCN | 1800 |  |
| CS(=O)(=O)c1ccc(CNCCCNCCCCCCCNCCCNCc2ccc(S(C)(=O)=O)cc2)cc1 | 86 |  |
| c1cc(CNCCCNCCCCCCCNCCCNCc2ccsc2)cs1 | 3.9 |  |
| NCCCNCCCCCCCCNCCCNCc1ccccc1 | 64 |  |
| c1ccc(CNCCCCNCCCCCCCNCCCCNCc2ccccc2)cc1 | 3.2 |  |
| Cl.Cl.Cl.Cl.c1ccc(CNCCCNCCCCCCCCCNCCCNCc2ccccc2)cc1 | 0.7 | Cured (Plasmodium berghei [2]): 60%; Dose (Plasmodium berghei [4]): 10 mg/kg |
| Cl.Cl.Cl.Cl.c1ccc(CNCCNCCCCCCCCNCCNCc2ccccc2)cc1 | 0.3 | Dose (Plasmodium berghei [3]): 30 mg/kg; Max increase (Plasmodium berghei [5]): 45% |
| CC(N)CCNCCCCCCCNCCC(C)N (stereo unspecified) | > 20 |  |
| c1ccc(CNCCNCCCCCCCNCCNCc2ccccc2)cc1 | 1.4 |  |
| COc1ccc(CNCCCNCCCCCCCNCCCNCc2ccc(OC)cc2)cc1 | 2.5 |  |
| c1ccc(CNCCNCCCCCCNCCNCc2ccccc2)cc1 | 4.5 |  |
| COc1ccc(CNCCCNCCCCCCCCNCCCNCc2ccc(OC)cc2)cc1 | 1.3 |  |
| c1ccc(CCNCCCNCCCCCCCNCCCNCCc2ccccc2)cc1 | 1.9 |  |
| Cl.Cl.Cl.Cl.c1ccc(CNCCCNCCCCCCCNCCCNCc2ccccc2)cc1 | 3 | Cured (Plasmodium berghei [2]): 100%; Dose (Plasmodium berghei [4]): 15 mg/kg |
| Cl.Cl.Cl.Cl.c1ccc(CNCCCNCCCCCNCCCNCc2ccccc2)cc1 | 6.7 | Dose (Plasmodium berghei [3]): 30 mg/kg; Max increase (Plasmodium berghei [5]): 30% |
| Clc1ccc(CNCCCNCCCCCCCNCCCNCc2ccc(Cl)cc2)cc1 | 1.4 |  |
| Oc1ccc(CNCCCNCCCCCCCCNCCCNCc2ccc(O)cc2)cc1 | 5.7 |  |
| C(CCCNCCCNCC1CCCCC1)CCCNCCCNCC1CCCCC1 | 1.8 |  |

| SMILES | IC50 (Plasmodium falciparum) [µM] | also measured |
| --- | --- | --- |
| CCCCNCCCNCCCCCCCCNCCCNCCCC | 30 |  |
| c1ccc2c(CNCCCNCCCCCCCCNCCCNCc3cccc4ccccc34)cccc2c1 | 0.34 |  |
| CC(NCCCNCCCCCCCNCCCNC(C)c1ccccc1)c1ccccc1 (stereo unspecified) | 4.8 |  |
| CS(=O)(=O)c1ccc(CNCCCNCCCCCCCCNCCCNCc2ccc(S(C)(=O)=O)cc2)cc1 | 20 |  |
| CCc1ccc(CNCCCNCCCCCCCNCCCNCc2ccc(CC)cc2)cc1.Cl.Cl.Cl.Cl | 1.8 | Dose (Plasmodium berghei [3]): 30 mg/kg |
| CCc1ccc(CNCCCNCCCCCCCCNCCCNCc2ccc(CC)cc2)cc1 | 1.4 |  |
| c1csc(CNCCCNCCCCCCCNCCCNCc2cccs2)c1 | 4.5 |  |
| c1ccc(CNCCCCNCCCCCCCCNCCCCNCc2ccccc2)cc1 | 5.3 |  |
| Cl.Cl.Cl.Cl.c1ccc(CNCCCNCCCCNCCCNCc2ccccc2)cc1 | 14 | Dose (Plasmodium berghei [3]): 30 mg/kg; Max increase (Plasmodium berghei [5]): 30% |
| NCCCNCCCCCCCNCCCNCc1ccccc1 | 330 |  |
| CSc1ccc(CNCCCNCCCCCCCNCCCNCc2ccc(SC)cc2)cc1 | 3 |  |
| c1ccc(CNCCNCCCCCCCCCCNCCNCc2ccccc2)cc1 | 0.3 |  |
| CC(CCNCCCCCCCNCCC(C)NCc1ccccc1)NCc1ccccc1.Cl.Cl.Cl.Cl (stereo unspecified) | 2.6 | Dose (Plasmodium berghei [3]): 100 mg/kg |
| CSc1ccc(CNCCCNCCCCCCCCNCCCNCc2ccc(SC)cc2)cc1 | 0.6 |  |
| Cl.Cl.Cl.Cl.c1ccc(CNCCCNCCCCCCCCNCCCNCc2ccccc2)cc1 | 0.8 | Cured (Plasmodium berghei [2]): 80%; Dose (Plasmodium berghei [4]): 10 mg/kg |
| Cl.Cl.Cl.Cl.c1ccc(CNCCCNCCCCCCCCCCNCCCNCc2ccccc2)cc1 | 0.5 | Dose (Plasmodium berghei [1]): 3 mg/kg; Cured (Plasmodium berghei [2]): 40% |
| NCCCNCCCCCCCNCCCN | 4300 |  |
| c1ccc(CCCNCCCNCCCCCCCNCCCNCCCc2ccccc2)cc1 | 0.3 |  |
| Cl.Cl.Cl.Cl.c1ccc(CNCCCNCCCCCCCCCCCCNCCCNCc2ccccc2)cc1 | 0.2 | Dose (Plasmodium berghei [1]): 10 mg/kg |
| Oc1ccc(CNCCCNCCCCCCCNCCCNCc2ccc(O)cc2)cc1 | 27 |  |
